The test system of assay [1] is L1210. The assay can be described thus: In vivo percent increase in life span (%ILS) of mice bearing L1210 leukemia at a dose of 400 mg/kg. It is filed as functional, Mus musculus. The settings on record: for ILS at 400 mg/kg: Mus musculus, L1210, dose 400 mg/kg. Summed up:
(§1)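 Run by the NCI Division of Cancer Treatment, which supplied the data, using standard National Cancer Institute protocols for mouse L1210 leukemia.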

In assay [2] the test system is L1210. The assay can be described thus: In vitro inhibitory activity against growth of L1210 mouse leukemia cells at 10E-4 M concentration; IA means Inactive. It is filed as functional, cell-based. Summed up:
(§2)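 L1210 mouse leukemia cells grown in static suspension culture in Fischer's medium for leukemic cells of mice; growth rate over a 3-day period measured with test compound present continuously.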

The subject of assay [3] is L1210. Briefly: In vitro inhibitory activity against growth of L1210 mouse leukemia cells at 10E-4 M concentration. It is filed as functional. The settings on record: read-out: ID50 (the source's name). Summed up:
as §2

Assay [4] relates to L1210. Briefly: In vivo percent increase in life span (%ILS) of mice bearing L1210 leukemia at a dose of 200 mg/kg. It is filed as functional. The settings on record: Mus musculus. In short, it runs like this:
as §1

As a reminder, the ILS is how much longer treated animals lived than controls. A low value points to a small benefit in survival.

Calls of active or inactive are those of the source. No cut-off for these calls is given here.

Consider `O=c1ccn([C@@H]2O[C@H](CO)[C@@H](O)[C@H]2O)c(=O)[nH]1` [URIDINE], for which the ILS at 400 mg/kg in the assay on L1210 [1] is < 25%. In the assay on L1210 [2], the ID50 entry is “inactive”.
Regarding `O=c1cccnn1C1O[C@H](CO)[C@@H](O)[C@H]1O` (stereo partly drawn), the ILS at 400 mg/kg in the assay with L1210 [1] was < 25%. The ID50 result in the assay with L1210 [2] was “inactive”.
Taken in the same sequence, the figures for `C[Si](C)(C)Oc1nncc(Cl)c1Cl` were < 25% and “inactive”.
Taken in the same sequence, the figures for `Nc1cnn([C@H]2C[C@H](O)[C@@H](CO)O2)c(=O)c1` were < 25% and “inactive”.
In the case of `O=c1cc(O)cnn1[C@@H]1O[C@H](CO)[C@@H](O)[C@H]1O` (stereo in doubt; 15), the IC50 with L1210 [3] stood at 70 µM. Also, the ILS at 400 mg/kg with L1210 [1] came to 32%. This compound yielded an ILS at 200 mg/kg in the assay with L1210 [4] of 32%.
In the case of `O=C(OC[C@H]1O[C@@H](n2ncccc2=O)[C@H](OC(=O)c2ccccc2)[C@@H]1OC(=O)c1ccccc1)c1ccccc1`, in the assay on L1210 [1], the ILS at 400 mg/kg is < 25%. Moreover, in the assay on L1210 [2], the ID50 result is “inactive”.
Taken in the same sequence, the figures for `CSc1cnn(C2O[C@H](CO)[C@@H](O)[C@H]2O)c(=O)c1SC` (stereo partly drawn) were < 25% and “inactive”.
Taken in the same sequence, the figures for `CN(C)c1cnn(C2O[C@H](CO)[C@@H](O)[C@H]2O)c(=O)c1` (stereo partly drawn) were < 25% and “inactive”.
Turning to `O=c1cc(O)cnn1[C@@H]1O[C@H](CO)[C@@H](O)[C@H]1O` (stereo in doubt; 17), the increase in lifespan (ILS) with L1210 [1] (dose 400 mg/kg) was >25%.
With `COc1cnn(C2O[C@H](CO)[C@@H](O)[C@H]2O)c(=O)c1` (stereo partly drawn), the ILS at 400 mg/kg in the assay on L1210 [1] is < 25%. In the assay on L1210 [2], the ID50 result was “inactive”.
Taken in the same sequence, the figures for `Nc1cnn([C@H]2C[C@H](O)[C@@H](CO)O2)c(=O)c1Cl` were < 25% and “inactive”.
Taken in the same sequence, the figures for `COc1cnn([C@H]2C[C@H](O)[C@@H](CO)O2)c(=O)c1Cl` were < 25% and “inactive”.
Taken in the same sequence, the figures for `O=C1C=NN(C2O[C@H](CO)[C@@H](O)[C@H]2O)C(=O)C1` (stereo partly drawn) were < 25% and “inactive”.
As to `COc1cnn([C@H]2C[C@H](O)[C@@H](CO)O2)c(=O)c1`, in the assay on L1210 [1], the ILS at 400 mg/kg was < 25%. The ID50 result in the assay on L1210 [2] was “inactive”.
`CNc1cnn(C2O[C@H](CO)[C@@H](O)[C@H]2O)c(=O)c1` (stereo partly drawn): the ILS at 400 mg/kg with L1210 [1] was < 25%. In addition, the ID50 result in the assay with L1210 [2] is “inactive”.
Turning to `CC(=O)OC[C@H]1O[C@@H](N2N=CC(=O)CC2=O)[C@H](OC(C)=O)[C@@H]1OC(C)=O`, the ILS at 400 mg/kg in the assay on L1210 [1] is < 25%. Moreover, the ID50 entry with L1210 [2] is “inactive”.
Taken in the same sequence, the figures for `O=C1C=NN([C@H]2C[C@H](O)[C@@H](CO)O2)C(=O)C1` were < 25% and “inactive”.
With `CN(C)c1cnn(C2O[C@H](CO)[C@@H](O)[C@H]2O)c(=O)c1Cl` (stereo partly drawn), the ILS at 400 mg/kg in the assay on L1210 [1] is < 25%. The ID50 result in the assay on L1210 [2] was “inactive”.
For the compound `COc1cnn(C2O[C@H](CO)[C@@H](O)[C@H]2O)c(=O)c1Cl` (stereo partly drawn), the ILS at 400 mg/kg in the assay on L1210 [1] was < 25%. Besides, the ID50 entry with L1210 [2] was “inactive”.
Consider `O=C(OC[C@H]1O[C@@H](n2ncc(Cl)c(Cl)c2=O)[C@H](OC(=O)c2ccccc2)[C@@H]1OC(=O)c1ccccc1)c1ccccc1`, for which, in the assay with L1210 [1], the ILS at 400 mg/kg was < 25%. For the same compound, the ID50 entry with L1210 [2] was “inactive”.
For the compound `O=c1c(SCc2ccccc2)c(SCc2ccccc2)cnn1C1O[C@H](CO)[C@@H](O)[C@H]1O` (stereo partly drawn), the ILS at 400 mg/kg in the assay with L1210 [1] was < 25%. For the same compound, the ID50 entry with L1210 [2] was “inactive”.
Regarding `Nc1cnn(C2O[C@H](CO)[C@@H](O)[C@H]2O)c(=O)c1Cl` (stereo partly drawn), in the assay on L1210 [1], the ILS at 400 mg/kg is < 25%. Besides, in the assay on L1210 [2], the ID50 entry is “inactive”.
`Nc1cnn(C2O[C@H](CO)[C@@H](O)[C@H]2O)c(=O)c1` (stereo partly drawn): the ILS at 400 mg/kg with L1210 [1] is < 25%. Further, the ID50 result in the assay with L1210 [2] was “inactive”.
Taken in the same sequence, the figures for `CC(=O)OC[C@H]1O[C@@H](n2ncc(N)cc2=O)[C@H](OC(C)=O)[C@@H]1OC(C)=O` were < 25% and “inactive”.
Taken in the same sequence, the figures for `O=c1cnn([C@@H]2O[C@H](CO)[C@@H](O)[C@H]2O)c(=O)[nH]1` [6-AZAURIDINE] were < 25% and “inactive”.
Taken in the same sequence, the figures for `CNc1cnn(C2O[C@H](CO)[C@@H](O)[C@H]2O)c(=O)c1Cl` (stereo partly drawn) were < 25% and “inactive”.
As to `CC1(C)O[C@@H]2[C@H](O1)[C@@H](CO)O[C@H]2n1ncc(N)c(Cl)c1=O`, the ILS at 400 mg/kg in the assay with L1210 [1] is < 25%. In the assay with L1210 [2], the ID50 entry is “inactive”.
Taken in the same sequence, the figures for `CN(C)c1cnn(C2O[C@H](CO)[C@@H](O)[C@H]2O)c(=O)c1N(C)C` (stereo partly drawn) were < 25% and “inactive”.
Taken in the same sequence, the figures for `Oc1nncc(Cl)c1Cl` were > 25% and “inactive”.

The values above are taken from ChEMBL document CHEMBL1122091, “Synthesis of pyridazine analogues of the naturally occurring nucleosides cytidine, uridine, deoxycytidine, and deoxyuridine” (1982).
